miR-122 sensor: blocks miR-122 activity in Huh7 sensor cells | actives 0.3% (n = 340,000) | activation (reporter increase), % at 12.5 µM | Huh7 miR-122 Renilla luciferase sensor, 48 h; neutral wells = 0, positive control = 100;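 active = mean replicate activation score at least 90 and every replicate individually at or above 90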;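 note: higher luciferase means less miR-122 activity so hits act as miR-122 inhibitors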
SIRT5 block: blocks human SIRT5 desuccinylation of peptide | Q9NXA8 | Purified SirT5, succinyl-peptide AMC, trypsin-coupled fluorescence | inhibition, % at 15 µM | actives 1.1% (n = 330,000); in the data active = inhibition above about 15%
Target sequence (Q9NXA8 whole entry, looked up): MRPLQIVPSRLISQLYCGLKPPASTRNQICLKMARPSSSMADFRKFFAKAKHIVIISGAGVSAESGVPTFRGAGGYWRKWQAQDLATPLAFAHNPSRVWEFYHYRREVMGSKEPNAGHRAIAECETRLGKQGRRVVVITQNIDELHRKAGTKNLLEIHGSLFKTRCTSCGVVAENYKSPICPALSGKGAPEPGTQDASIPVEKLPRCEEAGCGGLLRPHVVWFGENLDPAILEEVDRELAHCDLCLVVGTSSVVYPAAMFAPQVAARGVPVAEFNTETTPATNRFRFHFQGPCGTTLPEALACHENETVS
FGF22 binding: FGF22 (human) thermal shift binding. recombinant FGF22 thermal shift, SYPRO orange fluorescence; percent of sucrose octasulfate shift, DMSO zero. activity (Tm shift, normalised), % at 9.99 µM. actives 1.5% (n = 340,000). AID 651658;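 active = mean Tm shift, scaled 0 neutral to 100 positive control, at about 1.3% or above, every replicate too, limit read from the data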
Target sequence (Q9HCT0 whole entry, looked up): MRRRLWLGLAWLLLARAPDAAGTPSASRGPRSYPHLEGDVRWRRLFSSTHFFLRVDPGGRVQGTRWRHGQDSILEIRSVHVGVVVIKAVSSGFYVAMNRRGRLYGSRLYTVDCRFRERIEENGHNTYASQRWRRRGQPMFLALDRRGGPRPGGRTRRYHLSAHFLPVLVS
E-sel inducer: induces E-selectin expression in human endothelial cells. P16581. HUVEC E-selectin immunofluorescence imaging; normalized: neutral wells 0, TNF-alpha wells 100. activation, % at 7.58 µM. actives 0.37% (n = 260,000). AID 686992;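 active = mean E-selectin-positive cell signal at least 10% of the positive control, reached in at least 60% of replicates, without over 20% cell loss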
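Assay system: HUVEC, human umbilical vein endothelial cells / Amount: 3,000 HUVEC/well / Controls: TNF-alpha positive control, DMSO neutral control / Compound dosing: single concentration / Medium: EGM-2 over gelatin coat / Evaluation: percent E-selectin-positive cells / Signal: immunofluorescence imaging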
S100A4 inh HTS: blocks human S100A4 binding to myosin IIA peptide; P26447; S100A4/TAMRA-MyoIIA peptide fluorescence polarization; inhibition, % at 10.7 µM; actives 0.14% (n = 360,000); AID 652163;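 active = mean inhibition of at least 70% across replicates, with every replicate also reaching that level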
Target sequence (P26447 whole entry, looked up): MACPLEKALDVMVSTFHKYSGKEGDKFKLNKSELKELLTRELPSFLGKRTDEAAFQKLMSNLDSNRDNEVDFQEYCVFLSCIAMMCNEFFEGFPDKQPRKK
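System – human S100A4 monomer protein, biochemical binding assay · Buffer or medium – Calcium-containing HEPES buffer, pH 7.2 · Timing – 5 min between mix addition and reading · Also added – TAMRA-labelled myosin IIA heavy-chain peptide probe, 5 nM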
Numbers without * were called inactive; u = inconclusive; x = not tested or not shown; [ ] = dose if it differs, or a comment. Rows were chosen to be rich in hits. Some 2.5% of all compounds tested hit in one or more screens of this group.

SMILES	miR-122 sensor	SIRT5 block	FGF22 binding	E-sel inducer	S100A4 inh HTS
COCCCNC(=O)CCn1c(=O)c2ccccc2n(Cc2cccc([N+](=O)[O-])c2)c1=O	-3	29*	0	0	-4
C[C@H](CO)N1C[C@H](C)[C@@H](CN(C)CC2CC2)Oc2c(NC(=O)Nc3ccccc3)cccc2C1=O	62[16.7 µM]	0	0	-2	-2
CNC[C@@H]1Oc2ccc(NC(=O)CCCN(C)C)cc2C(=O)N([C@@H](C)CO)C[C@@H]1C	-2[16.7 µM]	0	0	0	5
CCn1c2ccccc2c2nnc(SCN3C(=O)c4ccccc4C3=O)nc21	x	-2	0	121*	-5
Cc1noc(C)c1NC(=O)N(C)C[C@H]1Oc2ccc(NC(=O)NC(C)C)cc2CC(=O)N([C@@H](C)CO)C[C@@H]1C	11[16.7 µM]	-3	0	x	-7
CCOC(=O)c1cccc(NC(=O)Nc2ccc(OCC)cc2)c1	x	-7	43*	x	-4
CO[C@@H]1CN(C)C(=O)c2ccc(NC(=O)c3cc(C)on3)cc2OC[C@@H](C)N(CC2CC2)C[C@@H]1C	x	0	0	0	12
C[C@@H]1CN([C@@H](C)CO)C(=O)c2c(c3ccccc3n2C)-c2ccccc2CO[C@@H]1CN(C)C(=O)c1ccccc1	x	0	0	0	2
CCCCC(CC)C(=O)Oc1ccc(O)c(C(C)(C)C)c1 (stereo not given)	-13	19*	x	u	-8
CCCN(C)C[C@@H]1OCCCC[C@H](C)Oc2ccc(NC(=O)CCC(F)(F)F)cc2C(=O)N([C@@H](C)CO)C[C@@H]1C	-1[16.7 µM]	1	x	0	2
COc1ccc2c3c(n(C)c2c1)[C@@H](CO)N(C(=O)CC1CC1)CC31CCN(C(=O)C2CCCC2)CC1	x	2	0	0	1
COc1ccc2nc(N/C(N)=N/C(=S)Nc3ccccc3)nc(C)c2c1	x	-1	4.1*	x	-4
C[C@@H]1CN([C@@H](C)CO)C(=O)c2cc(NC(=O)CCN3CCOCC3)ccc2O[C@@H]1CN(C)Cc1ccc(C(=O)O)cc1	10[16.7 µM]	3	0	x	-4
C/C=C/c1ccc2c(c1)O[C@H](CN(C)C(=O)c1ccc3c(c1)OCO3)[C@@H](C)CN([C@@H](C)CO)S2(=O)=O	44[16.7 µM]	0	0	0	-2
COc1ccc(OCCOc2ccc(S(=O)(=O)N3CCCC3)cc2[N+](=O)[O-])cc1	1	27*	0	x	6
COc1ccc(NS(=O)(=O)c2cc(-c3cnc(C4CC4)o3)ccc2C)cc1	293*	-7	0	x	-7
CCN(CC)c1nc2c(c(=O)[nH]c(=O)n2C)n1Cc1ccccc1	-1	102*	0	x	7
Cc1noc(C)c1NC(=O)Nc1ccc2c(c1)C(=O)N([C@H](C)CO)C[C@H](C)[C@H](CN(C)CC1CC1)O2	7[16.7 µM]	2	0	0	-8
O=C(C1=NN[C@@H]2C(=O)N(c3cccc(F)c3)C(=O)[C@H]12)c1ccc2ccccc2n1	7	16*	0	10	4
Cc1ccccc1C1=C/C(=C(\SS/C(C(=O)c2ccc(OCC(=O)O)c(Cl)c2Cl)=C2\C=C(c3ccccc3C)SS2)C(=O)c2ccc(OCC(=O)O)c(Cl)c2Cl)SS1	x	69*	0	-4	-4
C[C@@H]1CCCCO[C@H](CN(C)Cc2ccc(C(F)(F)F)cc2)[C@H](C)CN([C@@H](C)CO)C(=O)c2cc(NS(=O)(=O)c3ccc(F)cc3)ccc2O1	-19[16.7 µM]	0	1	0	11
CC=Cc1ccc2n(c1=O)C[C@@H]1[C@@H](CO)[C@H](C(=O)NCCC)[C@H]2N1C(=O)C1CCC1 (mixture of isomers)	x	x	x	0	7
O=C(C[C@@H]1C[C@H]2c3cc(NS(=O)(=O)c4ccccc4)ccc3O[C@H]2[C@@H](CO)O1)N1CCOCC1	23[16.7 µM]	-1	0	0	111*
C[C@@H]1CCCCO[C@@H](CN(C)S(=O)(=O)c2cn(C)cn2)[C@H](C)CN([C@@H](C)CO)C(=O)c2cc(NS(C)(=O)=O)ccc2O1	2[16.7 µM]	-3	0	0	16
COc1ccc(C#Cc2ccc([C@H]3[C@H]4CN(C(=O)c5ccc(F)cc5)CC(=O)N4[C@H]3CO)cc2)cc1	x	3	x	1	-4
SMILES	miR-122 sensor	SIRT5 block	FGF22 binding	E-sel inducer	S100A4 inh HTS
N#C[C@H]1[C@@H](c2ccc(-c3cccnc3)cc2)[C@@H](CO)N1C(=O)Nc1ccc(F)cc1	x	0	0	0	-3
CO[C@@H]1CN(C)C(=O)c2ccc(NS(C)(=O)=O)cc2OC[C@@H](C)N(C(=O)C2CCOCC2)C[C@H]1C	-4[16.7 µM]	1	0	0	8
OCCC1CN(Cc2ccc3c(c2)CCO3)CCN1Cc1ccc(F)cc1 (stereo not given)	x	-2	1	0	74*
Cc1ccccc1NC(=O)C(NC1CCCCC1)C(C)C (stereo not given)	x	36*	0	x	-17
COc1ccc2c3c([nH]c2c1)[C@H](CO)N(C(=O)c1ccccc1)CC31CN(Cc2cccnc2)C1	x	0	0	-1	0
Cc1nn(-c2ccccc2)c(C)c1C(=O)OC(C)C(=O)Nc1ccc(C(N)=O)cc1 (stereo not given)	-2	x	43*	0	-1
CCOC(=O)c1ccc2nc(NC(C)=O)sc2c1	-7	13	43*	0	2
NC(=O)c1sc(=S)n(-c2ccc(Br)cc2)c1N	10	x	-1	x	-2
COc1ccc(C2=NN(C(=O)CCC(=O)O)C(c3ccc(OC)cc3)C2)cc1 (stereo not given)	-6	21*	0	x	4
COc1ccc(S(=O)(=O)N2CCN(Cc3c[nH]c4ccccc34)CC2)cc1	3	x	x	x	x
CN1C[C@@H]2[C@H](c3ccccc31)[C@H](CO)N2C(=O)C1CCCCC1	0[16.7 µM]	0	0	0	-30
C[C@H]1CN([C@@H](C)CO)C(=O)Cc2cc(NS(=O)(=O)c3cn(C)cn3)ccc2O[C@@H]1CN(C)C(=O)NC1CCCCC1	5[16.7 µM]	x	0	5	x
C[C@@H]1CN([C@@H](C)CO)C(=O)Cc2cc(NC(=O)Nc3ccc(F)cc3)ccc2O[C@@H]1CN(C)C(=O)Nc1ccc(C(F)(F)F)cc1	10[16.7 µM]	x	0	25	x
Cc1ccc2nc(SCC(=O)Nc3ccc(C(N)=O)cc3)[nH]c2c1	x	0	43*	2	1
COc1cccc(NC(=O)N(C)C[C@H]2Oc3cc(C#CC4(O)CCCC4)ccc3S(=O)(=O)N([C@H](C)CO)C[C@H]2C)c1	4[16.7 µM]	8	0	0	95*
C[C@H]1CN([C@@H](C)CO)C(=O)c2cccc(NC(=O)Nc3ccc(F)cc3)c2O[C@H]1CN(C)Cc1ccncc1	-6[16.7 µM]	1	0	58*	2
C[C@H](CO)N1C[C@H](C)[C@H](CN(C)Cc2ccccc2)Oc2ccc(NS(=O)(=O)c3ccccc3)cc2CC1=O	29[16.7 µM]	6	0	0	87*
CS(=O)(=O)N1c2ccccc2[C@]2([C@@]34C[C@H]5C(=O)N[C@@H](Cc6ccccc6)C(=O)N5[C@@H]3N(S(C)(=O)=O)c3ccccc34)C[C@H]3C(=O)N[C@@H](Cc4ccccc4)C(=O)N3[C@H]12	x	33*	0	0	0
COc1cc(C(C)=O)ccc1OCc1cn(CC(=O)c2ccc(O)cc2)nn1	0	21*	0	0	-2
COc1ccc([Si](C)(C)[C@@H]2[C@@H](CCO)O[C@]3(C(=O)N(Cc4cccc(NC(C)=O)c4)c4ccccc43)[C@H]2C)cc1	x	21*	-1	x	30
CCN(C[C@H]1[C@@H](c2ccc(-c3ccccc3F)cc2)[C@@H](CO)N1C(C)=O)C(C)=O	x	22*	x	0	7
COCCSc1nc(N)c(NC(=O)c2ccc(OC)cc2)c(=O)[nH]1	x	2	43*	x	-4
C[C@@H]1CCCCO[C@H](CN(C)CC2CC2)[C@H](C)CN([C@H](C)CO)C(=O)c2cc(NC(=O)c3ccncc3)ccc2O1	-2[16.7 µM]	-3	0	0	-4
Cc1ccccc1-c1cnc2c(c1)C(=O)N([C@H](C)CO)C[C@@H](C)[C@H](CN(C)Cc1ccccc1F)O2	121*[16.7 µM]	5	1	0	-2
